Measurements from ChEMBL document CHEMBL1148915, “Steroids and sesquiterpenoids from the soft corals Dendronephthya gigantea and Lemnalia cervicorni” (2004).

Legend:
HT-29 = test: Cytotoxicity against human HT29 cells; format: functional; conditions: read-out: ED50 (the source's name)
How it was run: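 HT-29 human colon adenocarcinoma cells obtained from ATCC; in vitro cytotoxicity assay run by a previously described procedure; value given as ED50 in µM; mithramycin run as positive control.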

P388 = test: Cytotoxicity against mouse P388 cells; format: functional; conditions: read-out: ED50 (the source's name)
How it was run: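 P-388 mouse lymphocytic leukemia cells supplied by an academic lab (Purdue); in vitro cytotoxicity assay run by a previously described procedure; ED50 reported in µM; mithramycin included as positive control.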

Structure (SMILES) | EC50 (HT-29) | EC50 (P388)
CC(C)CCC(=O)[C@@H](C)[C@H]1CC[C@H]2[C@@H]3CC[C@H]4CC(=O)C=C[C@]4(C)[C@H]3CC[C@]12C | 9.03 µM | 8.93 µM
CC1=CC(=O)[C@@H]2[C@@H]3[C@H](C(C)C)CC[C@@]2(C)[C@@H]13 | > 50 µM | > 50 µM
C=C1C[C@H](O)[C@@H]2[C@@H]3[C@H](C(C)C)CC[C@@]2(C)[C@@H]13 [CERVICOL] | > 50 µM | > 50 µM
CC(C)C/C=C/[C@@H](C)[C@H]1CC[C@H]2[C@@H]3CC[C@H]4CC(=O)C=C[C@]4(C)[C@H]3CC[C@]12C [DENDRONESTERONE A] | > 100 µM | 9.84 µM
C=C(CC[C@@H](C)[C@H]1CC[C@H]2[C@@H]3CC[C@H]4CC(=O)C=C[C@]4(C)[C@H]3CC[C@]12C)C(C)C [DENDRONESTERONE B] | > 100 µM | > 100 µM
CC(C)C/C=C/[C@@H](C)[C@H]1CC[C@H]2[C@@H]3CCC4=CC(=O)C=C[C@]4(C)[C@H]3CC[C@]12C [DENDRONESTERONE C] | > 100 µM | > 100 µM
CC1=C[C@H](O)[C@@H]2[C@@H]3[C@H](C(C)C)CC[C@@]2(C)[C@@H]13 [ISOLEMNALOL] | > 50 µM | > 50 µM
C=C1[C@H](O)C[C@@H]2[C@@H]3[C@H](C(C)C)CC[C@@]2(C)[C@@H]13 [LEMNALOL] | 10.5 µM | 16.3 µM
CO[C@H](C(=O)[C@@H](O)[C@@H](C)O)[C@@H]1Cc2cc3cc(O[C@H]4C[C@@H](O[C@@H]5C[C@@H](O)[C@H](O)[C@@H](C)O5)[C@H](O)[C@@H](C)O4)c(C)c(O)c3c(O)c2C(=O)[C@H]1O[C@H]1C[C@@H](O[C@@H]2C[C@@H](O)[C@@H](O[C@@H]3C[C@](C)(O)[C@H](O)[C@@H](C)O3)[C@@H](C)O2)[C@H](O)[C@@H](C)O1 [PLICAMYCIN] | 0.21 µM | 0.15 µM
